Tb MetRS inh: Trypanosoma brucei MetRS inhibition | purified T. brucei MetRS, ATP depletion, Kinase-Glo luminescence | inhibition, % at 11.9 µM | hit rate 0.4% among 360,000 | AID 624268;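 active means inhibition above a per-plate cutoff of the control wells' mean inhibition plus 3 SD, cut at about 5.5% in these data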
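Test system – parasite MetRS enzyme · Reagent – substrates ATP, L-methionine and bulk Escherichia coli tRNA · Doses – 11.9 µM compound single dose, 0.9% DMSO · Times – 15 min enzyme-compound preincubation, 2 h reaction, 10 min detection, 25 °C · Signal – Kinase-Glo luminescence, ATP depletion format · Controls – DMSO-only wells as low control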
ADAM10 inh: inhibits human ADAM10; O14672; recombinant ADAM10, EDANS/DABCYL FRET peptide cleavage, 3 h; inhibition, % at 7 µM; hit rate 0.62% among 370,000; AID 720582;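 active means inhibition above a per-campaign cutoff equal to the mean of compounds falling between control-based bounds plus 3 SD, cut at about 20% in these data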
ADAM17 inh: inhibitors of human ADAM17. P78536. hit rate 0.83% among 370,000. inhibition, % at 6.95 µM. AID 720648. recombinant ADAM17, EDANS/DABCYL FRET peptide cleavage;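 active means inhibition above the mean of compounds lying between control limits plus 3 SD, set per campaign, cut at about 8.5% in these data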
Target sequence (P78536 215-824 limits assumed): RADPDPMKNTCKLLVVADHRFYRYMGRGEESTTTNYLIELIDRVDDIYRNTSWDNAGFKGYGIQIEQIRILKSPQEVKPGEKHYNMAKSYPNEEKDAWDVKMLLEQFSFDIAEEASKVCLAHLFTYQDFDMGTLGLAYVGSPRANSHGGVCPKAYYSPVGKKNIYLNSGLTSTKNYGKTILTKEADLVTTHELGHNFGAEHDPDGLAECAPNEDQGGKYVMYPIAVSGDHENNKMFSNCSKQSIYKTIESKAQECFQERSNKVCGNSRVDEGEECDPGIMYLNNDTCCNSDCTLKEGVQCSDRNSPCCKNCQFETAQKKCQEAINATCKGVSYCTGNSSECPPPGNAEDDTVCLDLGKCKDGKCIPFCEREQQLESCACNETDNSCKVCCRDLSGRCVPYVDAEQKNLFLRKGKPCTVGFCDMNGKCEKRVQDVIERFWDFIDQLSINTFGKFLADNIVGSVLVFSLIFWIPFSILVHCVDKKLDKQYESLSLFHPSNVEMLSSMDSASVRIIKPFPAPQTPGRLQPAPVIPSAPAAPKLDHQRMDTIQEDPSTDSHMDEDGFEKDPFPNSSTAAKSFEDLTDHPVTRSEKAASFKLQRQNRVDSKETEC
PLCg1 inh: PLC-gamma1 (human) inhibition, primary screen | AID 720700 | inhibition, % at 12.2 µM | purified PLC-gamma1, fluorogenic substrate, fluorescence | hit rate 0.84% among 370,000; in the data active means inhibition above about 9.5%
PLC-beta3 inh: inhibitors of human phospholipase C beta3; hit rate 0.18% among 370,000; inhibition, % at 12.2 µM; AID 720704; Purified PLC-beta3, fluorogenic substrate, fluorescence; Q01970; in the data active means inhibition above about 11%
ADAM10 confirm: confirmation of inhibitors of human ADAM10 | shares compounds with ADAM10 inh | ADAM10 QFRET peptide cleavage, EDANS fluorescence | inhibition, % at 6.95 µM | hit rate 1% among 2,100;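 active means inhibition above about 20% chosen separately for each screening run, limit read from the data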
ADAM17 ctr: ADAM17 inhibition, counter-screen for ADAM10 exosite hits. shares compounds with ADAM10 inh. ADAM17 QFRET peptide cleavage, EDANS fluorescence. inhibition, % at 6.95 µM. hit rate 0.5% among 2,100;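 active means mean triplicate inhibition above the solvent-only control wells' mean plus 3 SD, cut at about 12% in these data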
Numbers stand for hits; i = inactive; nt = no result given. Sampled rows, rich in hits. Any-hit rate of the full collection: about 2.3%.

SMILES	Tb MetRS inh	ADAM10 inh	ADAM17 inh	PLCg1 inh	PLC-beta3 inh	ADAM10 confirm	ADAM17 ctr
Fc1ccccc1COc1ccc(/C=N/n2cnnc2)cc1	i	i	i	i	i	nt	nt
C[C@H](CO)N1C[C@H](C)[C@@H](CN(C)C(=O)Nc2cccc(Oc3ccccn3)c2)OCc2cn(nn2)CCCC1=O	nt	i	i	i	i	nt	nt
CC1CCCC(C)N1c1ccc(S(=O)(=O)N2CCOCC2)cc1Cl (configuration not stated)	i	i	i	i	i	nt	nt
COc1ccc(CSC2=C(C#N)C(=O)NC3(CCCCC3)S2)cc1	i	i	i	i	i	nt	nt
Cc1cccc(N(Cc2ccccc2)C(=O)c2cc(S(=O)(=O)N3CCOCC3)ccc2Cl)c1	i	i	i	i	i	nt	nt
C(=C\c1ccccc1)/C=N/Nc1nc2ccccc2s1	i	26.1	i	i	i	23.3	i
CCCCn1c(N)c(N(CCOC)C(=O)c2cc(C)oc2C)c(=O)[nH]c1=O	i	51	i	i	i	i	i
Cc1cc(C)c2c(=O)n3c(nc2c1)C(Cc1ccc(O)cc1)NC(=O)c1cc2ccccc2cc1-3 (configuration not stated)	i	23	i	i	i	21	i
Cc1ccc(S(=O)(=O)NCC2CN(S(=O)(=O)c3ccc(C)cc3)c3ccccc3C(=O)N2c2ccc(F)cc2)cc1 (configuration not stated)	nt	22.6	i	i	i	i	i
O=C(NN1C(=O)C2C(c3ccccc3)C=CC(c3ccccc3)C2C1=O)c1cccc(Br)c1 (configuration not stated)	i	20.8	i	i	i	i	i
COc1ccccc1NCc1nc2ccccc2n1C	nt	i	i	i	i	nt	nt
c1ccc(SC23CCCCN(CCC2)[C@]32CO2)cc1 (some centres not stated)	i	i	i	i	i	nt	nt
COc1ccc(S(=O)(=O)NC(=O)C2(C)CCN2C(=O)Cc2ccccc2Cl)cc1 (configuration not stated)	i	85.8	i	i	i	i	i
COc1ccc(Nc2cccc3ccccc23)cc1	i	i	i	i	i	nt	nt
C/C(=N\N=C(/N)SC1CC(=O)N(c2cccc(Cl)c2)C1=O)c1cccs1 (configuration not stated)	i	27	i	i	i	i	i
CN(c1ccccc1)S(=O)(=O)c1nnc(NC(=O)c2ccco2)s1	i	47.8	i	i	i	i	i
COc1ccc(Cn2cc(F)c(=O)n(C)c2=O)cc1[N+](=O)[O-]	i	i	i	i	i	nt	nt
O=[N+]([O-])c1ccccc1CNC1CCCCCC1	i	i	i	i	i	nt	nt
Cc1ccc(/C=N/NC(=O)C[n+]2ccccc2)s1	i	i	i	i	i	nt	nt
CCOc1ccc(-n2c(COc3ccc(Cl)cc3)nnc2SCC(=O)Nc2ccc(OCc3ccccc3)cc2)cc1	nt	i	i	i	i	nt	nt
C/C=C/COC(=O)c1[nH]c2c(c1C)C(=O)CC(c1ccc(N(C)C)cc1)C2 (configuration not stated)	i	64.9	i	i	i	i	i
COc1ccccc1/C=C1\SC(=S)N(CCC(=O)Nc2cccc(O)c2)C1=O	i	23	i	i	i	i	i
Cc1cc(C)c(C#N)c(SCc2ccccc2)n1	i	23.2	i	i	i	i	i
Oc1cccc(/C=N/N(Cc2ccccc2)c2ccccc2)c1	i	22.3	i	i	i	i	i
CC(C)NC(=O)CC(c1ccccc1)c1cc(Br)ccc1O (configuration not stated)	i	nt	nt	nt	nt	nt	nt
SMILES	Tb MetRS inh	ADAM10 inh	ADAM17 inh	PLCg1 inh	PLC-beta3 inh	ADAM10 confirm	ADAM17 ctr
Cc1ccccc1N1CCN(C2=Nc3ccccc3Sc3ccccc32)CC1	nt	i	i	i	i	nt	nt
CC1(C)C=Cc2c(ccc3c2OC[C@H](c2ccc(O)cc2O)C3)O1	i	28	i	i	i	i	i
CCOC(=O)N1CCN(CCC(=O)Nc2ccc(OC)cc2)CC1	i	71	i	i	i	i	i
CCOc1ccc(NC(=O)CSc2nnnn2-c2ccc(C(N)=O)cc2)cc1	i	i	i	i	i	nt	nt
O=C(CSc1ccc([N+](=O)[O-])cn1)Nc1nccs1	i	i	i	i	i	nt	nt
Cc1cc(NC(=O)COC(=O)c2cccc(S(=O)(=O)N3CCOCC3)c2)no1	i	i	i	i	i	nt	nt
COc1ccc(C2NC(=S)N(Cc3ccc(Cl)cc3)C(C)=C2C(C)=O)cc1 (configuration not stated)	nt	22	i	i	i	i	i
Cc1ccccc1Cn1ccc(NC(=O)c2cnn3c2NC(c2ccccc2)CC3C(F)(F)F)n1 (configuration not stated)	i	21	i	i	i	i	i
COc1cccc(NC(=O)C2(C)CCN2C(=O)Cc2ccc(-c3ccccc3)cc2)c1 (configuration not stated)	i	25.1	i	i	i	i	i
COCCSc1nnc(-c2cccnc2)n1Cc1ccccc1	nt	i	i	i	i	nt	nt
C[C@H](CO)N1C[C@H](C)[C@H](CN(C)S(=O)(=O)c2ccc(Cl)cc2)OCc2ccccc2-c2c(n(C)c3ccccc23)C1=O	i	36	12	i	i	i	i
COc1ccccc1-c1ccc2c(c1)C(C)(Cc1cc(Cl)ccc1C(F)(F)F)C(=O)N2 (configuration not stated)	i	21.2	i	i	i	i	i
O=C(NNC(=O)C12CC3CC(CC(C3)C1)C2)c1ccccn1	i	i	i	i	i	nt	nt
Cn1cccc1Cc1nnc(SCC(=O)NC2CCCC2)n1-c1ccc(F)cc1	i	i	i	i	i	nt	nt
CCCn1c(COc2ccccc2)nc2ccccc21	i	i	i	i	i	nt	nt
COC(=O)c1ccc(-c2cc3onc(-c4ccccc4)c3c(=O)n2C)cc1	i	71	i	i	i	25	i
CCCCn1c(N)c(N(CCC(C)C)C(=O)c2ccc(N3CCCC3=O)cc2)c(=O)[nH]c1=O	i	63.3	i	i	i	i	i
COc1cc(C2c3c(-c4cc(Cl)c(C)cc4O)n[nH]c3C(=O)N2Cc2cccnc2)ccc1O (configuration not stated)	i	21	i	i	i	i	i
COCCNC(=S)N1CCN(c2nc(-c3cccc(OC)c3)cs2)CC1	i	21	i	i	i	i	i
Cc1ccc(SCC(=O)OCC(=O)NCc2cccs2)cc1	i	i	i	i	i	nt	nt
Nc1nc(Nc2ccccc2)nc(NC2CCCCC2)c1[N+](=O)[O-]	i	i	i	i	i	nt	nt
CC1CCCN(S(=O)(=O)c2ccc(NC(=O)CN3C(=O)NC(C)(c4ccccc4)C3=O)cc2)C1 (configuration not stated)	i	20	i	i	i	i	i
CCc1ccc2c(CN3CCN(S(=O)(=O)c4cccs4)CC3)cc(=O)oc2c1	i	21	i	i	i	i	i
CCS(=O)(=O)c1ccc2oc(Nc3ccc(C(C)(C)C)cc3)nc2c1	i	24.3	i	i	i	i	i
